Bioassay records deposited in PubChem BioAssay by several laboratories.
Hits are enriched below; roughly 4.7% of the tested compounds scored in any of these assays.
IMP-1 inh: blocks Pseudomonas aeruginosa IMP-1 metallo-beta-lactamase. inhibition, % at 5.6 µM. purified IMP-1, nitrocefin hydrolysis, epi-absorbance fluorescence. AID 1556. hit rate 0.45% among 290,000;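 active = inhibition above the mean plus 3 SD of all compounds in the same screening run, cut at about 4.5% in these data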;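 also: 0% = IMP-1 with DMSO and 100% = DMSO wells lacking enzyme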
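System: purified IMP-1 / Input: IMP-1 dispensed at 0.2 nM / Medium: 50 mM HEPES pH 7.1, 50 µM ZnSO4, 0.05% Brij 35 / Timing: 15 min enzyme–compound preincubation, then 25 min nitrocefin reaction, 25 °C / Technique: plate fluorescence quenching by hydrolysis product, ex 480/em 530 nm / Repeats: singlicate testing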
Mdm2-MdmX inh: disrupts the human Mdm2-MdmX interaction | O15151+Q00987 | AID 485346 | hit rate 3% among 330,000 | SaOS-2 split-luciferase Mdm2/MdmX complementation, luminescence | inhibition, % at 8 µM;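 active = inhibition of at least 50% at 8 µM in the primary screen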
Target sequence (O15151 whole entry, looked up): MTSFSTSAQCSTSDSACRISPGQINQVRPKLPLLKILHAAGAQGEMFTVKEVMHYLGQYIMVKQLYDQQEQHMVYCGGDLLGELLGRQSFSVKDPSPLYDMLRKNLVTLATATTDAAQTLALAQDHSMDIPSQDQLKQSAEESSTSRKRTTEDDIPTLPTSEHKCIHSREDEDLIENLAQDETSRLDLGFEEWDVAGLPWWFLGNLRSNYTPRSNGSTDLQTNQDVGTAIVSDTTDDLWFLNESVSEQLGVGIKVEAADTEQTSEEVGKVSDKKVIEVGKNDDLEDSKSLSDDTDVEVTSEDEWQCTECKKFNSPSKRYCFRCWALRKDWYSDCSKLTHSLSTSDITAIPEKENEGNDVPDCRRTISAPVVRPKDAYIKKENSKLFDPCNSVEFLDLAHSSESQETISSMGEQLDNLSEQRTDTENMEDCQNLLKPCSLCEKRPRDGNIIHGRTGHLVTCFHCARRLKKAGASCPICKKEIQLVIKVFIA
Target sequence (Q00987 whole entry, looked up): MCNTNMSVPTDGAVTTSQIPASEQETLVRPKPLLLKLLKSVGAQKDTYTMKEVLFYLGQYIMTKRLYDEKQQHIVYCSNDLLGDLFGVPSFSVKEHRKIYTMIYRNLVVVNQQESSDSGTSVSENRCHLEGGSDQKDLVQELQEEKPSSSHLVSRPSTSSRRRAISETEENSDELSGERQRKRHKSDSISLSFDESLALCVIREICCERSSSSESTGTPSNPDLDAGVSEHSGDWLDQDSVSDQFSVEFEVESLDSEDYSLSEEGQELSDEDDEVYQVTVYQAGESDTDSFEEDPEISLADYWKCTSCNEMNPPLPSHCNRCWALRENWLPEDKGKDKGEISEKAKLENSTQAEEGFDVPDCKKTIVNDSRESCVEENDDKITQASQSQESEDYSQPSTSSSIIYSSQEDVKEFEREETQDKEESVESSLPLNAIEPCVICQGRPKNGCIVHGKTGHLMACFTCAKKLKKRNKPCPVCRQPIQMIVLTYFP
697 NFkB inh: lowers PMA/ionomycin-induced NF-kB signal in 697 B cells; 697 B-cell NF-kB luciferase reporter, 16 h; inhibition, % at 4 µM; AID 435022; hit rate 0.33% among 330,000; in the data active = inhibition above about 35%
aSyn UTR inh: 5' untranslated region of α-synuclein, MLPCN primary screen. alpha-synuclein 5'UTR reporter, inhibitor activity. AID 1813. hit rate 0.82% among 300,000. inhibition, % (tested at 7.5 µM); in the data active = inhibition above about 60%;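 also: H4 neuroglioblastoma cells stably carrying SNCA 5'UTR luciferase fusion; 0% = DMSO wells and 100% = positive control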
VIM-2 inh: blocks Pseudomonas aeruginosa VIM-2 metallo-beta-lactamase; hit rate 0.89% among 290,000; AID 1527; purified VIM-2, nitrocefin hydrolysis, epi-absorbance fluorescence; inhibition, % at 5.6 µM;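 active = inhibition above the mean of all tested compounds plus 3 SD, cutoff set per screening run, cut at about 7.5% in these data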;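 also: red hydrolysis product quenches plate fluorescence so inhibitors raise well fluorescence; 0% = enzyme with DMSO and 100% = DMSO without enzyme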
Jurkat NFkB inh: lowers PMA/ionomycin-induced NF-kB signal in Jurkat cells. PMA/ionomycin-induced NF-kB luciferase reporter, luminescence. inhibition, % at 4 µM. hit rate 0.53% among 330,000. AID 435003; in the data active = inhibition above about 50%
* = called active by the depositor; x = not tested or not shown; ! = not confirmed by another sample.

SMILES | IMP-1 inh | Mdm2-MdmX inh | 697 NFkB inh | aSyn UTR inh | VIM-2 inh | Jurkat NFkB inh
COc1ccc(CCNC(=O)CN2C(=O)COc3ccc(S(=O)(=O)N4CCCC4)cc32)c(OC)c1 | 0 | -26 | -34 | -12 | -1 | 4
O=C(NC1CCCC1)c1cnn2c(C(F)(F)F)cc(-c3ccco3)nc12 | -2 | 16 | 10 | 34 | 17* | 14
CCOc1ccc(N=Cc2c(C)[nH]n(-c3nc4ccccc4[nH]3)c2=O)cc1 | 7.2* | 35 | 10 | 39 | -3 | 2
Cc1sc2nc(SCC(=O)N3CCN(CCO)CC3)n(-c3ccccc3)c(=O)c2c1C | -1 | 2 | 10 | 8 | 24* | 6
CCOCCCNC(=O)c1cn(CC)c2ccc(S(=O)(=O)N3CCC(C)CC3)cc2c1=O | -1 | -9 | -1 | 15 | -1 | 12
O=C(NN1C(=O)CSC1=S)C(=O)NN1C(=O)CSC1=S | 18* | 4 | 0 | 5 | 4 | -5
CC(C)(C)Cc1nnc(NS(=O)(=O)Cc2ccccc2)s1 | -4 | 20 | 0 | 10 | 9.0* | -8
O=C(Nc1nc2c(s1)CCCC2)c1ccc(S(=O)(=O)N2CCCc3ccccc32)cc1 | -4 | 49 | -72 | 13 | -2 | 10
COc1ccc(OC)c(-c2c3cc(O)c(=O)cc-3oc3cc(O)c(O)cc23)c1 | 4.7* | x | x | x | 1 | x
CCOc1ccc(OCCCC(=O)NNC(=O)c2ccncc2)cc1 | x | 23 | 9 | -10 | x | -4
COC(=O)c1ccc2[nH]c([C@H](C)O)c([C@H](C)O)c2c1 | 4.7* | -17 | 5 | 6 | 5 | -1
CC(=O)Nc1ccc(OCc2cccc3ccccc23)cc1 | -1 | 22 | -14 | 92* | 2 | -1
O=[N+]([O-])c1cc(-c2nc(-c3ccncc3)no2)cc([N+](=O)[O-])c1 | -1 | -6 | 5 | -118 | -2 | 11
Cn1c2ccccc2c(=O)c2ccc(C#Cc3ccccn3)cc21 | 1 | -38 | -53 | -137 | 10* | -65
CC(C)CCc1noc(CN2CCC(C(=O)N3CCOCC3)CC2)n1 | -4 | 7 | 9 | -13 | -2 | 4
COc1ccc(CCn2c(=N)c(C(=O)NC3CCCC3)cc3c(=O)n4ccccc4nc32)cc1OC | -2 | 39 | -25 | -62 | 10* | -27
CCOc1ccc(S(=O)(=O)N2CCN(CC)CC2)cc1NC(=O)c1ccccc1F | -3 | 25 | 19 | 6 | 7 | -9
O=C(NCC1CCCO1)C1CCCN(S(=O)(=O)c2cccc(C(F)(F)F)c2)C1 (stereo unspecified) | 4.6* | -32 | -26 | -1 | 1 | -33
CC(=O)Nc1ccc(NC(=O)C(C)OC(=O)C2(c3ccc(Cl)cc3)CCCC2)cc1 (stereo unspecified) | -1 | -27 | -1 | 36 | -3 | -1
Cc1ccccc1CSc1nc2[nH]ncc2c(=O)[nH]1 | -3 | -2 | 13 | -13 | -3 | -4
COc1ccc(-c2cc(=O)c3c(OC)c(OC)c(OC)c(OC)c3o2)cc1OC | -1 | 37 | 18 | 29 | 10*! | -14
O=c1[nH]c(=O)n([C@H]2C[C@H](O)[C@@H](CO)O2)cc1F | 0 | x | x | 80* | 2 | x
CCc1ccccc1NC(=O)CCS(=O)(=O)c1ccc(Br)cc1 | 34* | 21 | 7 | 0 | -2 | 12
O=C(/C=C/c1ccc(Cl)c(Cl)c1)NC1=NCCS1 | -4 | -29 | -49 | -104 | -6 | -69
CC[C@H](C)Cc1cn([C@@H](CCCCN)C(=O)NCCCCCCCCCCC(=O)N2CCNCC2)nn1 | x | -2 | -7 | -12 | x | 17
SMILES | IMP-1 inh | Mdm2-MdmX inh | 697 NFkB inh | aSyn UTR inh | VIM-2 inh | Jurkat NFkB inh
Cc1cccc(N2CCN(C(=S)Nc3ccc4nc(N5CCN(C)CC5)cc(C)c4c3)CC2)c1C | -2 | x | x | 95* | 0 | x
COc1cccc(NC(=O)c2cc3ccccc3cc2OC)c1 | 0 | -116 | -94 | -151 | 0 | -117
C/C(=N\NC(=O)c1cccc(S(=O)(=O)N2CCOCC2)c1)c1ccc(C)cc1 | x | 2 | 10 | x | x | 9
CN(C)C1(CNC(=O)C2CCN(S(=O)(=O)c3cc(Cl)ccc3Cl)CC2)CCCCC1 | -1 | 16 | -25 | 1 | 0 | -29
O=C(Nc1ccc(Cl)cc1)c1cccnc1N1CCCCC1 | 20* | -15 | -13 | 19 | 0 | 7
CCN(CC)C1=CC(=[N+]2CCCC2)CC(C)(C)C1 | -1 | 18 | -1 | -4 | -1 | 46
CCC(C(=O)NC(CC(=O)O)c1ccc(Cl)cc1)c1ccccc1 (stereo unspecified) | -2 | -4 | -21 | -11 | -2 | -8
CC[C@@]1(C(=O)OC)N[C@H](CN(C)C(=O)c2ccc(C)cc2)[C@@H]2C(=O)N(C)C(=O)[C@@H]21 | x | 13 | 10 | x | x | 2
O=C(OCc1c(-c2ccccc2)ncc2ccccc12)c1cccs1 | x | 32 | -20 | x | x | -5
CCOc1cc(/C=C2\SC(=O)N(c3ccc(O)cc3)C2=O)ccc1O | -2 | -10 | 4 | -32 | 10* | 17
CCCC#Cc1ccc2c(c1)COc1c3ccccc3nn1-2 | x | -260 | -197 | -76 | x | -125
O=C1c2cccc3cccc(c23)C(=O)N1CCN1CCN(C(=S)Nc2ccc(F)cc2)CC1 | -4 | 33 | -50 | -41 | -2 | -13
CN(/N=C/c1ccncc1)C1=NS(=O)(=O)c2ccccc21 | -3 | 5 | 1 | -7 | 9.9* | 4
CCOC(=O)c1[nH]cnc1N=Nc1c(O)ccc2ccccc12 | -1 | x | x | 91* | -4 | x
COc1cccc(OCCNc2cc(N3CCCCC3)ccc2[N+](=O)[O-])c1 | 47* | 8 | -27 | -5 | 1 | -11
CC(C)(C)OC(=O)NCc1ccc(CNC(=O)c2nc[nH]c2C(=O)N2CCN(c3ccccc3)CC2)cc1 | x | 19 | 9 | x | x | -16
O=C(CCc1ccccc1)NC1(Cc2ccccc2)CCN(CCc2cccs2)C1=O (stereo unspecified) | x | 22 | 6 | x | x | -3
CC1=CC(=O)c2c(O)ccc(O)c2C1=O | 5.3* | x | x | x | 3 | x
CC(C)=C1C2CCC1C(C(=O)Nc1cc(C)cc(C)c1)C2C(=O)O (stereo unspecified) | -2 | -14 | 15 | -12 | 9.4* | 5
CC1(C)CC(=O)C(C(c2ccc(Br)cc2)C2C(=O)CC(C)(C)CC2=O)C(=O)C1 | -4 | 4 | 6 | 13 | -1 | 9
Cc1ccc2nc3c(cc(C(=O)NCCN4CCOCC4)c(=N)n3CCCN3CCOCC3)c(=O)n2c1 | -4 | 2 | -20 | -4 | 8.9* | -10
COc1cccc(C(=O)Nc2ccc3[nH]c(=O)[nH]c3c2)c1OC | -2 | 12 | 3 | 68* | -1 | 2
Cc1ccc(-n2nc3c(=O)n(CC(=O)NCCc4ccc(Cl)cc4)nc(C)c3c2C)cc1 | 18* | 25 | 5 | -7 | -2 | 17
